Active and inactive are the calls of the source. No cut-off for these calls is given here.
Legend:
Brain = test: Ratio of unbound drug level in C57Bl6 mouse brain at 10 mg/kg, sc to 1 mg/kg, sc; format: ADME, organism-based; conditions: in vivo
Procedure, shortened: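 Subcutaneous dosing of C57Bl6 mice in DMSO/Cremophor/saline (5:5:90). Plasma (NaF/K2EDTA tubes) and cerebellum collected at 0.5–24 h, 3 mice per time point. Cerebellum diluted 1:4 (w/v) with water and homogenized; samples deproteinated with methanol/acetonitrile plus internal standard, then HPLC-MS/MS. LLOQ 1.0 ng/mL plasma, 0.5 ng/mL brain homogenate. PK parameters by noncompartmental analysis.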

[1] = target: T1, Monoglyceride lipase (Homo sapiens) (UniProt Q99685); test: Inhibition of MAGL in human brain vascular pericytes; format: cell-based
T1 sequence (whole entry): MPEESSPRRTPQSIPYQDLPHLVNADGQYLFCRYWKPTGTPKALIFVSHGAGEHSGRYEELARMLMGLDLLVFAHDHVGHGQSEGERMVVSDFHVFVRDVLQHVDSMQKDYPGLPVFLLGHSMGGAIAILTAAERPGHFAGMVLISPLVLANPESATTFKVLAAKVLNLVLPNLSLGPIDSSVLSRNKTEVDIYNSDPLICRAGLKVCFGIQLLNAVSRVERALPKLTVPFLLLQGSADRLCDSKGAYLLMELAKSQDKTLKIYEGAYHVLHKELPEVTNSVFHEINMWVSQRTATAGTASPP
Procedure, shortened: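 Human brain vascular pericytes grown in DMEM/F12 with 5% heat-inactivated FBS and pericyte growth supplement, then given alkyne-tagged probe (1000× DMSO stock) in medium for 1 h at 37 °C. Pellets lysed in PBS/0.25% SDS, proteome normalized to 1.0 mg/mL, Cu-catalyzed click with TAMRA azide, SDS-PAGE in-gel fluorescence. Two MAGL bands averaged; two biological replicates fitted to a dose–response curve.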

[2] = Lipophilicity, log D of the compound; format: physicochemical; conditions: octanol/water

- Ratio (Brain): 100
- inhibition [1]: Active
- logD [2]: 4.3
Structure (SMILES): O=C(OC(C(F)(F)F)C(F)(F)F)N1CC(c2ccn(-c3ccccc3)n2)C1

— ChEMBL document CHEMBL4028902, “Azetidine and Piperidine Carbamates as Efficient, Covalent Inhibitors of Monoacylglycerol Lipase” (J Med Chem, 2017)
